Experimental data from different studies.
Protocols differ between the studies behind these lines.
Target: MAP/microtubule affinity-regulating kinase 3 (MARK3, Homo sapiens, UniProt P27448)

SMILES | effect on | mode | method | tested at | quantity | result
C1=C/COCc2cc(ccc2OCCN2CCCC2)Nc2nccc(n2)-c2cccc(c2)COC/1 | binding |  |  | 0.1 µM | remaining binding | 100%
CN1CCN(C(=O)c2ccc(NC(=O)Nc3ccc(N(C)c4ccnc(Nc5ccc(CS(C)(=O)=O)cc5)n4)cc3)cc2)CC1 | binding |  |  | 1 µM | remaining binding | 43%
N#Cc1ccc(NC(=O)Nc2ccccc2)cc1 | cell-free assay |  | competition with immobilised ligand | 25 µM | remaining binding | 78%
CCCCC(=O)Nc1ccc(-c2ccc3ncn(CCC)c(=O)c3c2)cn1 | binding |  | competition with immobilised ligand | 0.5 µM | remaining binding | 91%
C#Cc1cnc(Nc2ccnc(CO)c2)nc1Nc1ccccc1S(C)(=O)=NC#N (centres unmarked) | cell-free assay |  |  | 1 µM | remaining signal | 42%
CC(C)S(=O)(=O)c1ccc2nccc(Nc3ccc4sc(C5CCCC5)nc4c3)c2c1 | enzyme activity | inhibitor |  | 1 µM | activity vs control | 120%
Cc1cc(O)c(-c2ccc([C@@H](C)CN(C)C)cc2)c2c1[nH]c(=O)c1sccc12 | enzyme activity | inhibitor |  | 0.1 µM | inhibition | -0.763%
CO[C@@H]1[C@H](N(C)C(=O)c2ccccc2)C[C@H]2O[C@]1(C)n1c3ccccc3c3c4c(c5c6ccccc6n2c5c31)C(=O)NC4 | enzyme activity | inhibitor |  | 1 µM | inhibition | 95%
COc1ccc2oc(-c3ccc4nc(N)oc4c3)c/c(=N\c3ccccc3NC(=O)CCN)c2c1 | binding |  |  | 1 µM | remaining binding | 104%
Cc1ccc(NC(=O)c2ccnc(C(F)(F)F)c2)cc1-c1cc(OCCO)nc(N2CCOCC2)c1 | binding |  |  | 1 µM | remaining binding | 97%
CC#CC(=O)N1CCC[C@H]1c1nc(-c2ccc(C(=O)Nc3ccccn3)cc2)c2c(N)nccn12 | enzyme activity | inhibitor |  | 1 µM | inhibition | 0%
